Here are results for two molecules from ChEMBL document CHEMBL4680178, “Design, synthesis and biological evaluation of new ganglioside GM3 analogues as potential agents for cancer therapy” (Eur J Med Chem, 2020).

What all share (assay type): functional, cell-based
The subject of one assay is B16. Briefly: Antimigratory activity against mouse B16 cells assessed as inhibition of cell migration at 6.25 to 25 uM measured after 24 hrs by scratch wound healing assay. Particulars: dose 6.25-25 µM. The method, boiled down: (§1)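 Near-confluent monolayers (1.5×10^5 cells per well, RPMI-1640 + 10% FBS) scratched with a pipette tip, washed twice with serum-free RPMI-1640, then exposed to compound in fresh FBS-containing medium (DMSO solvent control) for 24 h. Wounds photographed by inverted microscopy; migration expressed as wound width at 24 h / wound width at 0 h (%). Triplicate.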

For another assay, the system named is HCT-116. Briefly: Antiproliferative activity against human HCT-116 cells assessed as inhibition of cell growth after 48 hrs by MTT assay. Particulars: HCT-116, 48 h. An outline of the steps:
(§2)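 Cells grown in RPMI-1640 with 10% heat-inactivated FBS at 37 °C, 5% CO2, seeded at 8×10^3/well, treated 48 h with compound at 20, 200, 400, 1000 μM or DMSO vehicle. MTT (5 mg/mL solution) added for 4 h at 37 °C; absorbance read at 570 nm. IC50 from three independent experiments, mean ± SD.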
On the technique in general: Tetrazolium assays rely on reduction of a dye to a coloured formazan, in cell work by metabolically active cells.

In the next assay the test system is B16-F10. Briefly: Antimigratory activity against mouse B16-F10 cells assessed as inhibition of cell migration at 6.25 to 25 uM measured after 24 hrs by scratch wound healing assay. As to conditions: dose 6.25-25 µM. The method, boiled down:
as §1

The subject of the next assay is K562. Briefly: Antiproliferative activity against human K562 cells assessed as inhibition of cell growth after 48 hrs by MTT assay. As to conditions: K562, 48 h. The method, boiled down: as §2

Calls of active or inactive are those of the source. No cut-off for these calls is given here.

On to `CCCCCCCCCCCCC/C=C/[C@@H](O)[C@H](CO[C@@H]1O[C@H](CO)[C@@H](O[C@@H]2O[C@H](CO[C@]3(C(=O)O)C[C@H](O)[C@@H](NC(C)=O)[C@H]([C@H](O)[C@H](O)CO)O3)[C@H](O)[C@H](O)[C@H]2O)[C@H](O)[C@H]1O)NC(=O)CCCCCCCCCCCCCCCCC`, for which the inhibition entry in the assay with B16 and in the assay with B16-F10 was “Active” in each case. The concentration for half-maximal inhibition (IC50) in the assay with HCT-116 and with K562 was 201 µM in each case.

As to `CCCCCCCCCCCCC/C=C/[C@@H](O)[C@@H](N)CO[C@@H]1O[C@H](CO)[C@@H](O[C@@H]2O[C@H](CO[C@]3(C(=O)O)C[C@H](O)[C@@H](NC(C)=O)[C@H]([C@H](O)[C@H](O)CO)O3)[C@H](O)[C@H](O)[C@H]2O)[C@H](O)[C@H]1O`, the inhibition result in the assay on B16 and in the assay on B16-F10 was “Active” each time. Also, the figures for the IC50 in the assay with HCT-116 and in the assay with K562 were 150 µM and 149 µM, respectively.

The IC50 is the concentration needed to halve the response being measured.
